Data: article PMC6745485 (Heliyon, 2019)
Where “and” joins values, the source holds several entries; their conditions need not be identical. Equal values may be shown once. Entries after “also recorded” stand apart in the source; their conditions may differ.

Key:
Type in all cases: cell-based
rat CAR = target: T1, rat CAR (Rattus norvegicus, UniProt Q9QUS1); test: Rat CAR reporter gene assay in COS-1 cells; details: for Agonistic activity REC20 CAR: concentration showing 20% of the agonistic activity of 30 μM artemisinin; for Agonistic activity REC20 CAR / Inverse agonistic activity RIC20 CAR: ±SD; for Inverse agonistic activity RIC20 CAR: concentration showing 80% of the activity of the vehicle control; for CAR agonistic activity (in words) / CAR inverse agonistic activity (in words): up to 30 μM
T1 sequence (Q9QUS1 1-358): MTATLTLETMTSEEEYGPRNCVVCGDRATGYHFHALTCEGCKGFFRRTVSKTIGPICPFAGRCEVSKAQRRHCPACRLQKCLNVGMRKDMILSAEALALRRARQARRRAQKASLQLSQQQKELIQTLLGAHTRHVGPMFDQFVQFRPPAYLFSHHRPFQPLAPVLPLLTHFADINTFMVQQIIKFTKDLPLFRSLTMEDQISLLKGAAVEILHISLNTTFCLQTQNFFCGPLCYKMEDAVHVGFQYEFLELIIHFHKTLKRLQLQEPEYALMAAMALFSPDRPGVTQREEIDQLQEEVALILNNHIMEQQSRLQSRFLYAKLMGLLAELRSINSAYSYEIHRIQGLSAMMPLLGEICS

rat PXR [1] = target: T2, rat PXR (Rattus norvegicus, UniProt Q9R1A7); details: microsomes of PB- and MC-treated rats, NADPH, vs boiled microsomes
T2 sequence (Q9R1A7 1-431): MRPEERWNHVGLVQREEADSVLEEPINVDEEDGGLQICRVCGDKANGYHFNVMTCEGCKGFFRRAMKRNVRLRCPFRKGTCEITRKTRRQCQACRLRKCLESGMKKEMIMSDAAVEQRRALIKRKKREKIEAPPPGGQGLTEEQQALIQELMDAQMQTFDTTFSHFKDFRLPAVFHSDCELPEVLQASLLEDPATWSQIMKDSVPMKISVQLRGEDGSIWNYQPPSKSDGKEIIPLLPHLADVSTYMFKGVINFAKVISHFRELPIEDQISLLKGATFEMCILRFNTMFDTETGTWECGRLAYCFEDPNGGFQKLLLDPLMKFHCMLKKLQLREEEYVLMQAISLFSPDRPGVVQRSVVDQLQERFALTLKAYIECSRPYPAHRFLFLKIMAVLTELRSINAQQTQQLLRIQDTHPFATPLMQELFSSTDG
Method in brief: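 Test compound (1 μmol) incubated 30 min at 37 °C in 0.1 M K,Na-phosphate pH 7.4. Mix held an NADPH-generating system and liver microsomes (60 mg protein) from male SD rats given PB 80 mg/kg i.p. plus MC 25 mg/kg p.o. daily for 3 d. Boiled microsomes were the control. Ethyl acetate extract went into DMSO and onto transfected COS-1 cells for 24 h. Normalized firefly/Renilla fold vs vehicle; n=3, t-test.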

rat PXR [2] = target: T2, rat PXR; test: Rat PXR reporter gene assay in COS-1 cells; details: for Agonistic activity REC20 PXR: concentration showing 20% of the agonistic activity of 1 μM PCN, ±SD; for PXR agonistic activity (in words): up to 30 μM
Method in brief: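 COS-1 cells (1×10^4/well) co-transfected with rat PXR expression, reporter and Renilla control plasmids via jetPEI. After 24 h, test compound or 0.1% DMSO added in serum-free D-MEM for 24 h. Dual-luciferase read-out, firefly normalized to Renilla, fold vs vehicle. REC20: concentration reaching 20% of 1 μM PCN activity. Mean ± SD, ≥3 experiments in duplicate; Dunnett's test.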

rat PPARα = target: T3, rat PPARα (Rattus norvegicus, UniProt P37230); test: Rat PPARα reporter gene assay in COS-1 cells; details: for Agonistic activity REC20 PPARα: concentration showing 20% of the agonistic activity of 30 μM BZF, ±SD; for PPARα agonistic activity (in words): up to 30 μM
T3 sequence (P37230 1-468): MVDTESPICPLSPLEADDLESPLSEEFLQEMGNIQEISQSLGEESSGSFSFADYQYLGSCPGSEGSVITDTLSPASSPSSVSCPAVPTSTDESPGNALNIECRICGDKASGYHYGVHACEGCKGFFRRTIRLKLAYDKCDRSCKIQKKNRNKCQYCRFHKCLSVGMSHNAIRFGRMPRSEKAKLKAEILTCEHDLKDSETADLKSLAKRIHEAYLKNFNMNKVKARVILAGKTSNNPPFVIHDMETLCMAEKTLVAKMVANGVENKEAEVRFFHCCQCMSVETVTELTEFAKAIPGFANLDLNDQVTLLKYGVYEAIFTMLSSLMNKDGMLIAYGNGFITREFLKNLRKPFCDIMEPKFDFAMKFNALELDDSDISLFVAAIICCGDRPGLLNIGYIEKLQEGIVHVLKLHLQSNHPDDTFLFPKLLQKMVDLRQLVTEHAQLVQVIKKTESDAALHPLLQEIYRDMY

PXR luciferase activity, fold compared to DMSO-treated cells (rat PXR [2]; 1 μM)	PPARα luciferase activity, fold (rat PPARα; 30 μM)	Compound	CAR luciferase activity, fold (rat CAR; 30 μM)	Agonistic activity REC20 CAR (rat CAR)	Change of PXR activity upon incubation with rat liver microsomes (rat PXR [1])	PXR activity, fold compared with the control (rat PXR [2]; 1 μM or lower)	PXR activity, fold compared with the control (rat PXR [2]; concentration range 1–30 μM)	Agonistic activity REC20 PXR (rat PXR [2])	Inverse agonistic activity RIC20 CAR (rat CAR)	Agonistic activity REC20 PPARα (rat PPARα)	PXR agonistic activity (in words) (rat PXR [2])	CAR agonistic activity (in words) (rat CAR)	CAR inverse agonistic activity (in words) (rat CAR)	PPARα agonistic activity (in words) (rat PPARα)
		C[C@@H]1CC[C@H]2[C@@H](C)C(=O)O[C@@H]3O[C@@]4(C)CC[C@@H]1[C@]32OO4 [artemisinin, reference compound]	1.9 fold	2.53 ± 4.02 µM										
		C=CCC1=C(C)C(OC(=O)C2C(C=C(C)C)C2(C)C)CC1=O (stereo not shown) [allethrin]		- ^c (No effect (REC20 > 30 μM))	slightly decreased	about 2 fold	about 3 fold	0.668 ± 0.129 µM	- ^c (No effect (REC20 > 30 μM))	- ^c (No effect (REC20 > 30 μM))				
		OCc1cccc(Oc2ccccc2)c1 [PBAlc, 3-phenoxybenzyl alcohol]		- ^c (No effect (REC20 > 30 μM))				- ^c (No effect (REC20 > 30 μM))	- ^c (No effect (REC20 > 30 μM))	- ^c (No effect (REC20 > 30 μM))	weak PXR agonistic activity	did not show CAR agonistic or inverse agonistic activity	did not show CAR agonistic or inverse agonistic activity	
3.2 fold		CC(=O)[C@H]1[C@H](C#N)C[C@H]2[C@@H]3CC=C4C[C@@H](O)CC[C@]4(C)[C@H]3CC[C@@]21C [PCN, 5-Pregnen-3β-ol-20-one-16α-carbonitrile, reference compound]						0.0887 ± 0.0118 µM						
		CC1(C)[C@H](C(=O)O[C@H](C#N)c2cccc(Oc3ccccc3)c2)[C@@H]1C=C(Br)Br [deltamethrin]			decreased			0.156 ± 0.0216 µM		- ^c (No effect (REC20 > 30 μM))				
		CC(C)=CC1C(C(=O)OCc2cccc(Oc3ccccc3)c2)C1(C)C (stereo not shown) [phenothrin]		- ^c (No effect (REC20 > 30 μM))	to the control level; also recorded: significantly decreased			3.89 ± 1.03 µM	- ^c (No effect (REC20 > 30 μM))	- ^c (No effect (REC20 > 30 μM))	relatively weak activities		showed CAR inverse agonistic activity	
		O=Cc1cccc(Oc2ccccc2)c1 [PBAld, 3-phenoxybenzaldehyde]		- ^c (No effect (REC20 > 30 μM))				- ^c (No effect (REC20 > 30 μM))	- ^c (No effect (REC20 > 30 μM))	- ^c (No effect (REC20 > 30 μM))	inactive	did not show CAR agonistic or inverse agonistic activity	did not show CAR agonistic or inverse agonistic activity	weak activity; also recorded: more active PPARα agonists than the parent compounds
	2.4 fold	CC(C)(Oc1ccc(CCNC(=O)c2ccc(Cl)cc2)cc1)C(=O)O [BZF, bezafibrate, reference compound]								3.68 ± 0.0944 µM				
		O=C(O)c1cccc(Oc2ccccc2)c1 [PBAcid, 3-phenoxybenzoic acid]		- ^c (No effect (REC20 > 30 μM))				- ^c (No effect (REC20 > 30 μM))	- ^c (No effect (REC20 > 30 μM))	26.8 µM and 26.8 ± 21.3 µM	inactive	did not show CAR agonistic or inverse agonistic activity	did not show CAR agonistic or inverse agonistic activity	dose-dependent agonistic activity; also recorded: more active PPARα agonists than the parent compounds
